Measurements: ChEMBL document CHEMBL1140410, “Discovery of the novel antithrombotic agent 5-chloro-N-({(5S)-2-oxo-3- [4-(3-oxomorpholin-4-yl)phenyl]-1,3-oxazolidin-5-yl}methyl)thiophene- 2-carboxamide (BAY 59-7939): an oral, direct factor Xa inhibitor” (J Med Chem, 2005)

Assays:
Coagulation factor X [1] = biological target: T1, Coagulation factor X (Homo sapiens, UniProt P00742); experiment: In vitro inhibition of human coagulation factor Xa after incubation for 10 min at 25 degree C
Coagulation factor X [2] = biological target: T1, Coagulation factor X; experiment: In vitro inhibitory concentration of compound required to double the time to fibrin formation upon incubation with human plasma for 10 minutes at 37 degrees C; format: functional, cell-free
In short: (§1)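 Inhibitor at increasing concentrations, or solvent, added to plasma and incubated 10 min at 37 °C. PT then measured in a coagulometer using commercial kits and compared with control plasma. Value is the concentration that doubles time to fibrin formation.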

Rattus norvegicus [3] = organism: Rattus norvegicus; experiment: In vitro inhibitory concentration of compound required to double the time to fibrin formation upon incubation with rat plasma for 10 minutes at 37 degrees C; format: functional; in short: as §1
[4] = Mean half-life after intravenous administration to rats at a dose of 1 and 3 mg/kg; format: ADME, organism-based; parameters: dose 3 mg/kg, route intravenous; settings: rat, in vivo
In short: (§2)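 Rats given 1 and 3 mg kg-1 iv in PEG400/water (6:4), 5 mL kg-1. Values are means over both doses.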

[5] = Mean plasma clearance in female Beagle dogs after intravenous administration of the compound at a dose of 0.3 and 1 mg/kg; format: ADME, organism-based, Canis lupus familiaris; parameters: dose 1 mg/kg, route intravenous; settings: dog
[6] = Mean half-life after intravenous administration to female Beagle dogs at a dose of 0.3 and 1 mg/kg; format: ADME, organism-based, Canis lupus familiaris; parameters: dose 1 mg/kg, route intravenous; settings: dog, in vivo
[7] = Bioavailability in female Beagle dog is the mean value of AUCnorm perorally to AUCnorm intravenously; format: ADME, organism-based, Canis lupus familiaris; settings: in vivo, po
In short: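 Female beagle dogs dosed po at 0.3, 1 and 3 mg kg-1, 1 mL kg-1. Bioavailability = AUCnorm after oral dosing divided by AUCnorm after iv 0.3 or 1.0 mg kg-1 infusion.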

[8] = Mean apparent volume of distribution at equilibrium after administration in female Beagle dogs at a dose of 0.3 and 1 mg kg-1 intravenously; format: ADME, organism-based, Canis lupus familiaris; parameters: dose 1 mg kg-1, route intravenous; settings: dog, in vivo, iv, read-out: Vss
[9] = Mean apparent volume of distribution at equilibrium after intravenous administration in rats at a dose of 1 and 3 mg/kg; format: ADME, organism-based; parameters: dose 3 mg/kg, route intravenous; settings: rat, in vivo, read-out: Vss; in short: as §2
[10] = Fraction of unbound compound in female Beagle dog plasma; format: ADME, cell-free, Canis lupus familiaris; settings: read-out: Fraction free drug in plasma
In short: (§3)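 Equilibrium dialysis of [14C]-labelled compound in plasma at targets of 0.1–100 mg L-1. Spiked plasma preincubated 15 min at 37 °C, then dialyzed 1 h at 37 °C against PBS pH 7.4 across a cellulose membrane. Radioactivity in buffer and plasma counted by LSC; fu = cu/c × 100.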

[11] = Oral bioavailability in rat; format: ADME, organism-based; settings: in vivo
[12] = Mean plasma clearance in wistar rats after intravenous administration of the compound at a dose of 1 and 3 mg/kg; format: ADME, organism-based; parameters: dose 3 mg/kg, route intravenous; settings: rat; in short: as §2
[13] = Fraction of unbound compound in rat plasma; format: ADME, cell-free; in short: as §3
Rattus norvegicus [14] = experiment: In vivo antithrombotic activity of compound in the arteriovenous shunt model in anesthetized rats after intravenous administration; format: functional
In short: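 Anesthetized rats with a carotid artery to jugular vein shunt: PE-60 catheters joined by a 30 mm PE-160 tube holding a rough nylon thread folded into a 20 mm double string. Compound in PEG/water/glycerol (996 g/100 g/60 g), or vehicle, given as iv bolus into a tail vein 10 min before thrombus induction. Shunt open 15 min; thread with thrombus withdrawn and weighed.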

Rattus norvegicus [15] = experiment: In vivo antithrombotic activity of compound in the arteriovenous shunt model in anesthetized rats after peroral administration; format: functional; settings: po
In short: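 Anesthetized rats, AV shunt from right carotid artery to left jugular vein, containing a nylon thread folded into a 20 mm double string. Compound in solutol/ethanol/water (40%/10%/50% v/v/v), or vehicle, dosed orally 90 min before thrombus induction. Shunt opened for 15 min, then the thread with thrombus was removed and weighed.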

[16] = Half-life after intravenous administration to rats; format: ADME, organism-based; settings: rat, in vivo
[17] = Apparent volume of distribution at equilibrium after intravenous administration in rats; format: ADME, organism-based; settings: rat, in vivo, read-out: Vss
[18] = Plasma clearance in wistar rats after intravenous administration of the compound at a dose of 1 mg/kg; format: ADME, organism-based; parameters: dose 1 mg/kg, route intravenous; settings: rat
In short: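 Rats given 1 mg kg-1 iv in EtOH/PEG400 (1:9), 1 mL kg-1.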

[19] = Plasma clearance in wistar rats after intravenous administration of the compound at a dose of 0.3 mg/kg; format: ADME, organism-based; parameters: dose 0.3 mg/kg, route intravenous; settings: rat
In short: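 Rats given 0.3 mg kg-1 iv in plasma/DMSO (99:1), 2 mL kg-1.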

T1 sequence (P00742 41-179 limits assumed): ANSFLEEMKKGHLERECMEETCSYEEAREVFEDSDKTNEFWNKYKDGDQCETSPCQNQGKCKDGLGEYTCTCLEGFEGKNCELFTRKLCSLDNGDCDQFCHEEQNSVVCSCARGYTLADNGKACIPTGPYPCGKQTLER
T1 sequence (P00742 235-488 limits assumed): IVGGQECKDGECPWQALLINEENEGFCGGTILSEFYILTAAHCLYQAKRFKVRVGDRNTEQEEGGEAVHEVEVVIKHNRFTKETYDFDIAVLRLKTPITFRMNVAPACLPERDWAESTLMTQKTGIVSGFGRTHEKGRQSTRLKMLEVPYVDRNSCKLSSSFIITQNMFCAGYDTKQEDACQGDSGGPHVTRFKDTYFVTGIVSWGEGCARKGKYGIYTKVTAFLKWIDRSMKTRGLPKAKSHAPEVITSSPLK

IC50 (Coagulation factor X [1]) [nM]	SMILES	Concentration (Coagulation factor X [2]) [µM]	Concentration (Rattus norvegicus [3]) [µM]	ED50 (Rattus norvegicus [14]) [mg/kg]	ED50 (Rattus norvegicus [15]) [mg/kg]	further results
20000	O=C(NC[C@H]1CN(c2ccc(N3CCSCC3)c(F)c2)C(=O)O1)c1cccs1					
8.5	Nc1cc(C(=O)NC[C@H]2CN(c3ccc(N4CCOCC4=O)cc3)C(=O)O2)sc1Cl					

Continued, molecule first:

SMILES	IC50 (Coagulation factor X [1]) [nM]	Concentration (Coagulation factor X [2]) [µM]	Concentration (Rattus norvegicus [3]) [µM]	ED50 (Rattus norvegicus [14]) [mg/kg]	ED50 (Rattus norvegicus [15]) [mg/kg]	further results
Nc1cc(N2C[C@H](CNC(=O)c3ccc(Cl)s3)OC2=O)ccc1N1CCOCC1=O		0.3	0.49			
N=C(N)COc1cccc(CN2CC3C(NC(=O)c4ccc(Cl)s4)C=CC[C@H]3C2=O)c1 (some centres not stated)	120					
O=C(NC[C@H]1CN(c2ccc(N3CCOCC3=O)cc2)C(=O)O1)c1ccc(Cl)s1 [RIVAROXABAN]		0.23	0.3	1	5	half-life [4]: 54 min; clearance [5]: 5 mL/min/kg; half-life [6]: 54 min; bioavailability [7]: 86%; Vd [8]: 0.4 L/kg; Vd [9]: 0.3 L/kg; fraction unbound [10]: 0.104; bioavailability [11]: 60%; clearance [12]: 6.67 mL/min/kg; Fraction free drug in plasma [13]: 1.3%
O=C(NC[C@H]1CN(c2ccc(N3CCCC3=O)cc2)C(=O)O1)c1ccc(Cl)s1			2.8	7	> 30	half-life [16]: 66 min; Vd [17]: 0.21 L/kg; bioavailability [11]: 65%; clearance [18]: 2.83 mL/min/kg; fraction unbound ([13]; read-out: Fraction free drug in plasma): 0.002
O=C(NC[C@H]1CN(c2ccc(N3CCOCC3=O)c(F)c2)C(=O)O1)c1ccc(Cl)s1		0.17	0.32	1	10	half-life [16]: 18 min; Vd [17]: 0.32 L/kg; clearance [19]: 18.2 mL/min/kg
O=C(NC[C@H]1CN(c2ccc(N3CCOCC3=O)c(C(F)(F)F)c2)C(=O)O1)c1ccc(Cl)s1		0.26	0.32	3		
